Results published in ChEMBL document CHEMBL1155479, “Highly potent, non-basic 5-HT6 ligands. Site mutagenesis evidence for a second binding mode at 5-HT6 for antagonism” (Bioorg Med Chem Lett, 2010).

Target: Cytochrome P450 2D6 (Homo sapiens, UniProt P10635)
Assay: Inhibition of CYP2D6
Type: ADME

Chain of Cytochrome P450 2D6 (P10635 whole entry): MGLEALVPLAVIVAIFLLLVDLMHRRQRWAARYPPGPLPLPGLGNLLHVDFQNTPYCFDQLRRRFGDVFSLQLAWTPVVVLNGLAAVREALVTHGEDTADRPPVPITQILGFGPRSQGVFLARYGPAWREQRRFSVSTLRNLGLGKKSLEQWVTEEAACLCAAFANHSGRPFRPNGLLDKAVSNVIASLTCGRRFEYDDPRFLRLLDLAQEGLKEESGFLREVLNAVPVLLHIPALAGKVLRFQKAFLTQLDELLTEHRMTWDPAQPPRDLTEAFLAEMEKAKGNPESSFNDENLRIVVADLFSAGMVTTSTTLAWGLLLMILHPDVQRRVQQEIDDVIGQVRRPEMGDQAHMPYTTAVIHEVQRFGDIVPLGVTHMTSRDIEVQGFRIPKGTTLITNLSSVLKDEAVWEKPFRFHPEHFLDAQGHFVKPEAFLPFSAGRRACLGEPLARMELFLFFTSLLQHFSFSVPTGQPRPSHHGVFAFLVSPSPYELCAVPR

**Q.** Which IC50 does the source give for N=C(N)NCC1CCCc2cc(S(=O)(=O)c3ccccc3)ccc21 (stereo unspecified) here?
**A.** < 50 nM

Target: 5-hydroxytryptamine receptor 6 (Homo sapiens, UniProt P50406)
Assay: Displacement of [3H]LSD form human recombinant 5HT6 receptor
Procedure, shortened: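 Membranes prepared from cells engineered to recombinantly express human 5-HT6 receptors; competitive radioligand binding with [3H]LSD; affinity reported as pKi (−log M).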

Chain of 5-hydroxytryptamine receptor 6 (P50406 whole entry): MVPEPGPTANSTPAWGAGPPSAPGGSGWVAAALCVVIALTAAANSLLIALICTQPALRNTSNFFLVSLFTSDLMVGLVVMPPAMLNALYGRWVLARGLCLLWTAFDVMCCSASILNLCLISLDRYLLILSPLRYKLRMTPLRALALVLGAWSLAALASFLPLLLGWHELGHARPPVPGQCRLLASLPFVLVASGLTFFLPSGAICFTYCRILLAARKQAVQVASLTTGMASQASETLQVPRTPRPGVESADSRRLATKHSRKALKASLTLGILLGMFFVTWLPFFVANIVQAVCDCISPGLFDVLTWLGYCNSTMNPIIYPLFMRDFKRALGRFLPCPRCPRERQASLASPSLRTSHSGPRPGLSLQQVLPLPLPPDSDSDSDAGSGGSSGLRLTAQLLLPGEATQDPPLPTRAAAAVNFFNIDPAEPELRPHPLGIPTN

**Q.** For NC[C@@H]1CCCc2cc(S(=O)(=O)c3cccc(F)c3)ccc21, which Ki is on record?
**A.** 0.0794 nM

**Q.** With COCCNC[C@@H]1CCCc2cc(S(=O)(=O)c3cccc(F)c3)ccc21 as the molecule, how does the Ki read?
**A.** 0.251 nM

**Q.** For O=S(=O)(c1cccc(F)c1)c1ccc2c(c1)CCC[C@H]2CN1CC(O)C1, which Ki is on record?
**A.** 0.1 nM

**Q.** Which Ki does the source give for CC(C)(C)C(=O)NC[C@@H]1CCCc2cc(S(=O)(=O)c3cccc(F)c3)ccc21 here?
**A.** 3.98 nM

**Q.** Which Ki does the source give for NC[C@@H]1CCCc2cc(S(=O)(=O)c3ccccc3)ccc21 here?
**A.** 0.158 nM

**Q.** With O=S(=O)(c1cccc(F)c1)c1ccc2c(c1)CCC[C@H]2CNS(=O)(=O)C(F)(F)F as the molecule, how does the Ki read?
**A.** 31.6 nM

**Q.** For O=C(CO)NC[C@@H]1CCCc2cc(S(=O)(=O)c3cccc(F)c3)cc(F)c21, which Ki is on record?
**A.** 0.251 nM

**Q.** Which Ki does the source give for CNC(=O)CNC[C@@H]1CCCc2cc(S(=O)(=O)c3cccc(F)c3)ccc21 here?
**A.** 1 nM

**Q.** Which Ki does the source give for CN(C)CC(=O)NC[C@@H]1CCCc2cc(S(=O)(=O)c3cccc(F)c3)ccc21 here?
**A.** 0.398 nM

**Q.** With NC[C@@H]1CCCc2cc(S(=O)(=O)c3cc(F)cc4[nH]cnc34)ccc21 as the molecule, how does the Ki read?
**A.** 5.01 nM

**Q.** With CN(C[C@@H]1CCCc2cc(S(=O)(=O)c3cccc(F)c3)ccc21)S(C)(=O)=O as the molecule, how does the Ki read?
**A.** 0.398 nM

**Q.** Which Ki does the source give for CNS(=O)(=O)NC[C@@H]1CCCc2cc(S(=O)(=O)c3cccc(F)c3)ccc21 here?
**A.** 1 nM

**Q.** With O=S(=O)(c1cccc(F)c1)c1ccc2c(c1)CCC[C@H]2CNCCO as the molecule, how does the Ki read?
**A.** 0.126 nM

**Q.** For CC(=O)NC[C@@H]1CCCc2cc(S(=O)(=O)c3ccccc3)cc(F)c21, which Ki is on record?
**A.** 0.316 nM

**Q.** With CC(=O)NC[C@@H]1CCCc2cc(S(=O)(=O)c3cccc(F)c3)ccc21 as the molecule, how does the Ki read?
**A.** 0.126 nM

**Q.** For NC(=O)NC[C@@H]1CCCc2cc(S(=O)(=O)c3cccc(F)c3)cc(F)c21, which Ki is on record?
**A.** 0.2 nM

**Q.** For CC(=O)N(C)C[C@@H]1CCCc2cc(S(=O)(=O)c3cccc(F)c3)ccc21, which Ki is on record?
**A.** 1.58 nM

**Q.** For CNC[C@@H]1CCCc2cc(S(=O)(=O)c3cc[nH]c3)ccc21, which Ki is on record?
**A.** 0.158 nM

**Q.** With NC[C@@H]1CCCc2cc(S(=O)(=O)Cc3ccccc3)ccc21 as the molecule, how does the Ki read?
**A.** 158 nM

**Q.** For N=C(N)NCC1CCCc2cc(S(=O)(=O)c3ccccc3)ccc21 (stereo unspecified), which Ki is on record?
**A.** 0.158 nM

**Q.** With NS(=O)(=O)NC[C@@H]1CCCc2cc(S(=O)(=O)c3cccc(F)c3)ccc21 as the molecule, how does the Ki read?
**A.** 0.126 nM

**Q.** With CN(C)S(=O)(=O)NC[C@@H]1CCCc2cc(S(=O)(=O)c3cccc(F)c3)ccc21 as the molecule, how does the Ki read?
**A.** 2 nM

**Q.** Which Ki does the source give for NC[C@@H]1CCCc2cc(S(=O)(=O)c3c[nH]c4ccccc34)ccc21 here?
**A.** 0.0501 nM

**Q.** Which Ki does the source give for CNC(=O)NC[C@@H]1CCCc2cc(S(=O)(=O)c3cccc(F)c3)ccc21 here?
**A.** 0.398 nM

**Q.** With Cn1ccc(S(=O)(=O)c2ccc3c(c2)CCC[C@H]3CN)c1 as the molecule, how does the Ki read?
**A.** 7.94 nM

**Q.** With O=C(NC[C@@H]1CCCc2cc(S(=O)(=O)c3cccc(F)c3)ccc21)c1ncc[nH]1 as the molecule, how does the Ki read?
**A.** 15.8 nM

**Q.** Which Ki does the source give for NC[C@@H]1CCCc2cc(S(=O)(=O)c3cccc(O)c3)ccc21 here?
**A.** 0.251 nM

**Q.** Which Ki does the source give for O=S(=O)(c1ccccc1)c1ccc2c(c1)CCCC2CNc1ncccn1 (stereo unspecified) here?
**A.** 25.1 nM

**Q.** Which Ki does the source give for O=C1CN(C[C@@H]2CCCc3cc(S(=O)(=O)c4cccc(F)c4)ccc32)CCN1 here?
**A.** 6.31 nM

**Q.** Which Ki does the source give for NC(=O)CNC[C@@H]1CCCc2cc(S(=O)(=O)c3cccc(F)c3)ccc21 here?
**A.** 0.1 nM

**Q.** For NC(=O)NC[C@@H]1CCCc2cc(S(=O)(=O)c3cccc(F)c3)ccc21 [LANDIPIRDINE], which Ki is on record?
**A.** 0.2 nM

**Q.** With CNCC1CCCc2cc(S(=O)(=O)c3ccccc3)ccc21 (stereo unspecified) as the molecule, how does the Ki read?
**A.** 0.316 nM

**Q.** With COCC(=O)NC[C@@H]1CCCc2cc(S(=O)(=O)c3cccc(F)c3)ccc21 as the molecule, how does the Ki read?
**A.** 0.794 nM

**Q.** For NC[C@@H]1CCCc2cc(S(=O)(=O)c3cn[nH]c3)ccc21, which Ki is on record?
**A.** 2 nM

**Q.** For O=C(NC[C@@H]1CCCc2cc(S(=O)(=O)c3cccc(F)c3)ccc21)[C@H]1CCCN1, which Ki is on record?
**A.** 0.631 nM

**Q.** With CNCC(=O)NC[C@@H]1CCCc2cc(S(=O)(=O)c3cccc(F)c3)ccc21 as the molecule, how does the Ki read?
**A.** 0.158 nM

**Q.** With NC[C@@H]1CCCc2cc(S(=O)(=O)C3CCCCC3)ccc21 as the molecule, how does the Ki read?
**A.** > 1000 nM

**Q.** With CN(C)CC1CCCc2cc(S(=O)(=O)c3ccccc3)ccc21 (stereo unspecified) as the molecule, how does the Ki read?
**A.** 0.0631 nM

**Q.** With N=C(N)NC(=O)C[C@@H]1CCCc2cc(S(=O)(=O)c3cccc(F)c3)ccc21 as the molecule, how does the Ki read?
**A.** 0.631 nM

**Q.** Which Ki does the source give for NCC(=O)NC[C@@H]1CCCc2cc(S(=O)(=O)c3cccc(F)c3)ccc21 here?
**A.** 0.316 nM

**Q.** Which Ki does the source give for O=C1CN=C(NC[C@@H]2CCCc3cc(S(=O)(=O)c4cccc(F)c4)ccc32)N1 here?
**A.** 0.1 nM

**Q.** Which Ki does the source give for CN(C)C(=O)NC[C@@H]1CCCc2cc(S(=O)(=O)c3cccc(F)c3)ccc21 here?
**A.** 2.51 nM

**Q.** With O=S(=O)(O)CCCNC[C@@H]1CCCc2cc(S(=O)(=O)c3cccc(F)c3)ccc21 as the molecule, how does the Ki read?
**A.** 1.26 nM

**Q.** Which Ki does the source give for CC(C)(O)C(=O)NC[C@@H]1CCCc2cc(S(=O)(=O)c3cccc(F)c3)ccc21 here?
**A.** 2 nM

**Q.** For COC(=O)NC[C@@H]1CCCc2cc(S(=O)(=O)c3cccc(F)c3)ccc21, which Ki is on record?
**A.** 1.58 nM

**Q.** With N#Cc1cccc(S(=O)(=O)c2ccc3c(c2)CCC[C@H]3CN)c1 as the molecule, how does the Ki read?
**A.** 0.501 nM

**Q.** Which Ki does the source give for CC(=N)NCC1CCCc2cc(S(=O)(=O)c3ccccc3)ccc21 (stereo unspecified) here?
**A.** 0.631 nM

**Q.** With CS(=O)(=O)NC[C@@H]1CCCc2cc(S(=O)(=O)c3cccc(F)c3)ccc21 as the molecule, how does the Ki read?
**A.** 0.2 nM

**Q.** For CS(=O)(=O)c1cccc(S(=O)(=O)c2ccc3c(c2)CCC[C@H]3CN)c1, which Ki is on record?
**A.** 3.98 nM

**Q.** With COc1cccc(S(=O)(=O)c2ccc3c(c2)CCC[C@H]3CN)c1 as the molecule, how does the Ki read?
**A.** 0.398 nM

**Q.** Which Ki does the source give for O=C(NC[C@@H]1CCCc2cc(S(=O)(=O)c3cccc(F)c3)ccc21)c1ccc[nH]1 here?
**A.** 5.01 nM

**Q.** Which Ki does the source give for CN(CC(N)=O)C[C@@H]1CCCc2cc(S(=O)(=O)c3cccc(F)c3)ccc21 here?
**A.** 1.26 nM

**Q.** Which Ki does the source give for O=C(CO)NC[C@@H]1CCCc2cc(S(=O)(=O)c3cccc(F)c3)ccc21 here?
**A.** 0.1 nM

**Q.** With NC[C@@H]1CCCc2cc(S(=O)(=O)c3cncs3)ccc21 as the molecule, how does the Ki read?
**A.** 0.794 nM

**Q.** For O=S(=O)(c1cccc(F)c1)c1ccc2c(c1)CCC[C@H]2CN1CCCS1(=O)=O, which Ki is on record?
**A.** 31.6 nM

**Q.** With O=S(=O)(c1cccc(F)c1)c1cc(F)c2c(c1)CCC[C@H]2CNCCO as the molecule, how does the Ki read?
**A.** 0.158 nM

**Q.** For CN(C[C@@H]1CCCc2cc(S(=O)(=O)c3cccc(F)c3)ccc21)S(N)(=O)=O, which Ki is on record?
**A.** 3.98 nM

**Q.** For CN(C[C@@H]1CCCc2cc(S(=O)(=O)c3cccc(F)c3)ccc21)C(N)=O, which Ki is on record?
**A.** 39.8 nM

**Q.** Which Ki does the source give for NC[C@@H]1CCCc2cc(S(=O)(=O)c3cc[nH]c3)ccc21 here?
**A.** 0.316 nM

Tested on: not listed separately
Assay: Inhibition of CYP450
Type: ADME

**Q.** For CC(=O)NC[C@@H]1CCCc2cc(S(=O)(=O)c3ccccc3)cc(F)c21, which IC50 is on record?
**A.** > 15000 nM
